Measurements taken from ChEMBL document CHEMBL1152665, “1,3,4-Oxadiazole-2(3H)-thione and its analogues: a new class of non-competitive nucleotide pyrophosphatases/phosphodiesterases 1 inhibitors” (Bioorg Med Chem, 2009).

Key:
[1] = Noncompetitive inhibition of snake venom NPP1 by Dixon plot analysis; design: species or system Naja naja
[2] = molecular target: T1, Ectonucleotide pyrophosphatase/phosphodiesterase family member 1 (Homo sapiens, UniProt P22413); test: Noncompetitive inhibition of human recombinant NPP1 by Dixon plot analysis
T1 sequence (P22413 whole entry): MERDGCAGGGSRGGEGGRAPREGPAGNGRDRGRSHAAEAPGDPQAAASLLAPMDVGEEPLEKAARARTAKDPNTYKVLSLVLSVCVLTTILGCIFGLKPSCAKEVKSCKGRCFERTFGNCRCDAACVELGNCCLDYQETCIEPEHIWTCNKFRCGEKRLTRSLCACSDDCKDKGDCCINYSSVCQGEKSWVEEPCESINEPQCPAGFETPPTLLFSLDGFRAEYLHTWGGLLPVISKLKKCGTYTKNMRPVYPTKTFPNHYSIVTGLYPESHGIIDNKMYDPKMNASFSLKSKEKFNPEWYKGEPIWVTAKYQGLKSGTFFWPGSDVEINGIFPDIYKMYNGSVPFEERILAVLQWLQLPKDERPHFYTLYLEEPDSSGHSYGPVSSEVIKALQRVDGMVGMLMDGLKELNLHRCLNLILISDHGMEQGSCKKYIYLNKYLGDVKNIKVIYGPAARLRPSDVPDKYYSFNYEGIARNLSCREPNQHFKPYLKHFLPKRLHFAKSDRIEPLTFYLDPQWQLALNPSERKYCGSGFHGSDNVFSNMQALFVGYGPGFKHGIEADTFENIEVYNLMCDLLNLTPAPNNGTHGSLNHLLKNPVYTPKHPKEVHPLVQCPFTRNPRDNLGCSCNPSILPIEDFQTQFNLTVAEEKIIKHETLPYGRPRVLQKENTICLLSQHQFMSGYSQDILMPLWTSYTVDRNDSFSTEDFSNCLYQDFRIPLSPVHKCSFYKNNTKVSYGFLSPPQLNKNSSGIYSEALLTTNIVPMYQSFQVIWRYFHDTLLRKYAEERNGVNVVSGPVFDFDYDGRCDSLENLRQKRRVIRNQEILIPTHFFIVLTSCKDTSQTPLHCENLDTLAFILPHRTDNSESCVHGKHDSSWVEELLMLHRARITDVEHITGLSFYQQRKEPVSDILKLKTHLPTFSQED
Procedure, shortened: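 Same human NPP1 assay at fixed inhibitor concentrations. Dixon plots run at p-nitrophenyl phenyl phosphonate 0.4, 0.6, 0.8 and 1.0 mM, and Lineweaver–Burk plots from initial velocities. Secondary replots were slope versus 1/[S], and 1/Vmaxapp or slope versus inhibitor. Ki is the mean of five values from these plots; points are means of three experiments.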

[3] = Inhibition of snake venom NPP1 assessed as release of p-nitrophenol after 30 mins by microtitre plate spectrophotometry; design: species or system Naja naja
Procedure, shortened: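 Substrate: 0.33 mM bis-(p-nitrophenyl) phosphate. p-Nitrophenol release read at 410 nm, 37 °C, after 30 min incubation. Initial rates taken as OD/min change, run in triplicate. Cysteine and EDTA served as positive controls.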

[4] = molecular target: T1, Ectonucleotide pyrophosphatase/phosphodiesterase family member 1; test: Inhibition of human recombinant NPP1 assessed as release of p-nitrophenol by microtitre plate spectrophotometry
Procedure, shortened: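 Soluble catalytic extracellular domain of human NPP1. Substrate p-nitrophenyl phenyl phosphonate in 20 mM Tris–HCl pH 8.0, 0.5 M NaCl, 1 mM CaCl2. p-Nitrophenol release read at 405 nm, 37 °C, microtitre plate. Triplicates; IC50 given with SEM of 3–5 experiments.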

[5] = Cytotoxicity against human neutrophils assessed as cell viability up to 200 ug/mL after 30 mins by WST1 assay; type: cell-based, Neutrophil
Procedure, shortened: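 Neutrophils isolated from heparinized venous blood of healthy volunteers (Ficoll sedimentation, ammonium chloride 0.83% RBC lysis), 1 × 10^7 cells/mL, exposed to compounds at 200–12.5 µg/mL (five concentrations) for 30 min. Then WST-1 0.25 mM, 3 h at 37 °C with shaking, absorbance 450 nm. Mean of five replicates; % viability relative to untreated control.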

Structure (SMILES) | Ki [1] | Ki [2] | IC50 ([3]; read-out: IC50) | IC50 [4] | viability at 0.5 h [5] | IC50 [3]
S=c1[nH]nc(-c2ccc(OCc3ccccc3)cc2)o1 | 1400 µM | 850 µM | 900 µM | 628 µM |  | 
S=c1[nH]nc(Cc2n[nH]c(=S)s2)s1 | 1050 µM |  | 839 µM |  | > 90% | 
CCCOc1ccc(-c2nn(CC)c(=S)s2)cc1 |  |  |  |  |  | Not Active
S=c1[nH]nc(CCCc2n[nH]c(=S)o2)o1 | 450 µM | 150 µM | 429 µM | 467 µM |  | 
CCCn1nc(-c2ccc(O)cc2)sc1=S |  |  |  |  |  | Not Active
CC(C)(C)[Si](C)(C)Oc1ccc(-c2n[nH]c(=S)s2)cc1 | 100 µM |  | 66.5 µM | > 1000 µM | > 90% | 
Oc1ccc(-c2nn(Cc3ccccc3)c(=S)s2)cc1 |  |  |  |  |  | Not Active
S=c1[nH]nc(Cc2n[nH]c(=S)o2)o1 | 500 µM |  | 850 µM | > 1000 µM |  | 
S=c1[nH]nc(C(c2ccccc2)c2ccccc2)s1 |  |  | > 1000 µM |  |  | 
S=c1sc(-c2ccc(OCc3ccccc3)cc2)nn1Cc1ccccc1 |  |  |  |  |  | Not Active
S=c1[nH]nc(-c2cccc(OCc3ccccc3)c2)o1 |  | 360 µM | > 1000 µM | 494 µM |  | 
CCCCCCCCn1nc(-c2ccc(OCc3ccccc3)cc2)oc1=S |  |  | > 1000 µM |  |  | 
Oc1cccc(-c2n[nH]c(=S)o2)c1 | 1050 µM |  | 1000 µM |  |  | 
S=c1[nH]nc(-c2ccncc2)o1 |  |  | > 1000 µM |  |  | 
S=c1[nH]nc(-c2ccncc2)s1 | 525 µM |  | 660 µM | 998 µM |  | 
Oc1ccc(-c2n[nH]c(=S)o2)cc1 | 1150 µM |  | 960 µM |  |  | 
CC(C)(C)[Si](C)(C)Oc1ccc(-c2n[nH]c(=S)o2)cc1 | 375 µM | 360 µM | 383 µM | 368 µM | > 90% | 
Oc1ccc(-c2n[nH]c(=S)s2)cc1 | 350 µM | 850 µM | 390 µM | 900 µM |  | 
